Activity calls are given as the source filed them. The rule behind the calls is not given here.
Tests used:
[1] = Growth inhibition of human OVCAR3 cells; type: functional; details: OVCAR-3
In short: (§1)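 NCI 60-human-cancer-cell-line panel, five-dose screen after a preliminary screen. GI50 is the molar concentration giving 50% growth inhibition.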

SK-OV-3 = assay: Growth inhibition of human SKOV3 cells; type: functional
In short: (§2)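 NCI 60-cell-line panel, five-dose screen; GI50 is the molar concentration giving 50% growth inhibition.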

SF-268 = assay: Growth inhibition of human SF268 cells; type: functional; in short: as §1
[2] = Growth inhibition of human MOLT4 cells; type: functional; details: MOLT-4; in short: as §1
COLO 205 = assay: Growth inhibition of human COLO205 cells; type: functional; in short: as §1
CCRF-CEM = assay: Growth inhibition of human CCRF-CEM cells; type: functional; in short: as §1
KM12 = assay: Growth inhibition of human KM12 cells; type: functional; in short: as §1
HCT-116 = assay: Growth inhibition of human HCT116 cells; type: functional; in short: as §1
NCI-H460 = assay: Growth inhibition of human NCI-H460 cells; type: functional; in short: as §1
IGROV-1 = assay: Growth inhibition of human IGROV1 cells; type: functional; in short: as §1
[3] = Growth inhibition of human OVCAR4 cells; type: functional; details: OVCAR-4; in short: as §1
HL-60(TB) = assay: Growth inhibition of human HL-60(TB) cells; type: functional; in short: as §1
[4] = Growth inhibition of human RXF393 cells; type: functional; details: RXF 393; in short: as §1
K562 = assay: Growth inhibition of human K562 cells; type: functional; in short: as §1
HT-29 = assay: Growth inhibition of human HT-29 cells; type: functional; in short: as §1
M14 = assay: Growth inhibition of human M14 cells; type: functional; in short: as §1
SW-620 = assay: Growth inhibition of human SW620 cells; type: functional; in short: as §2
MDA-MB-435 = assay: Growth inhibition of human MDA-MB-435 cells; type: functional; in short: as §1
HOP-62 = assay: Growth inhibition of human HOP62 cells; type: functional; in short: as §1
[5] = Growth inhibition of human LOXIMVI cells; type: functional; details: LOX IMVI; in short: as §1
CAKI-1 = assay: Growth inhibition of human Caki1 cells; type: functional; in short: as §1
Malme-3M = assay: Growth inhibition of human MALME-3M cells; type: functional; in short: as §1
MDA-MB-231 = assay: Growth inhibition of human MDA-MB-231 cells; type: functional; in short: as §1
SK-MEL-28 = assay: Growth inhibition of human SK-MEL-28 cells; type: functional; in short: as §1
[6] = Growth inhibition of human Hs578T cells; type: functional; details: Hs-578T; in short: as §1
NCI-H322M = assay: Growth inhibition of human NCI-H322M cells; type: functional; in short: as §1
A549 = assay: Growth inhibition of human A549 cells; type: functional; in short: as §1
SK-MEL-2 = assay: Growth inhibition of human SK-MEL-2 cells; type: functional; in short: as §1
[7] = Growth inhibition of human SF539 cells; type: functional; details: SF-539; in short: as §1
SK-MEL-5 = assay: Growth inhibition of human SK-MEL-5 cells; type: functional; in short: as §1
[8] = Growth inhibition of human UO31 cells; type: functional; details: UO-31; in short: as §2
MDA-MB-468 = assay: Growth inhibition of human MDA-MB-468 cells; type: functional; in short: as §1
NCI-H226 = assay: Growth inhibition of human NCI-H226 cells; type: functional; in short: as §1
[9] = Growth inhibition of human OVCAR8 cells; type: functional; details: OVCAR-8; in short: as §1
[10] = Growth inhibition of human OVCAR5 cells; type: functional; details: OVCAR-5; in short: as §1
[11] = Growth inhibition of human UACC62 cells; type: functional; details: UACC-62; in short: as §2
SN12C = assay: Growth inhibition of human SN12C cells; type: functional; in short: as §2
A498 = assay: Growth inhibition of human A498 cells; type: functional; in short: as §1
MCF7 = assay: Growth inhibition of human MCF7 cells; type: functional; in short: as §1
DU-145 = assay: Growth inhibition of human DU145 cells; type: functional; in short: as §1
[12] = Growth inhibition of human BT549 cells; type: functional; details: BT-549; in short: as §1
[13] = Growth inhibition of human UACC257 cells; type: functional; details: UACC-257; in short: as §2
SNB-19 = assay: Growth inhibition of human SNB19 cells; type: functional; in short: as §2
U-251 = assay: Growth inhibition of human U251 cells; type: functional; in short: as §2
PC-3 [14] = assay: Growth inhibition of human PC3 cells; type: functional; in short: as §1
T47D = assay: Growth inhibition of human T47D cells; type: functional; in short: as §2
SR = assay: Growth inhibition of human SR cells; type: functional; in short: as §2
NCI-H23 = assay: Growth inhibition of human NCI-H23 cells; type: functional; in short: as §1
786-0 = assay: Growth inhibition of human 786-0 cells; type: functional; in short: as §1
[15] = Growth inhibition of human HOP92 cells; type: functional; details: HOP-92; in short: as §1
[16] = Growth inhibition of human HCC2998 cells; type: functional; details: HCC 2998; in short: as §1
ACHN = assay: Growth inhibition of human ACHN cells; type: functional; in short: as §1
SNB-75 = assay: Growth inhibition of human SNB75 cells; type: functional; in short: as §2
TK-10 = assay: Growth inhibition of human TK10 cells; type: functional; in short: as §2
[17] = Growth inhibition of human HCT15 cells; type: functional; details: HCT-15; in short: as §1
RPMI-8226 = assay: Growth inhibition of human RPMI8226 cells; type: functional; in short: as §1
[18] = Growth inhibition of human NCI-ADR-RES cells; type: functional; in short: as §1
PC-3 [19] = assay: cells; details: Homo sapiens, PC-3, 72 h
LLC-PK1 [20] = assay: Resistance factor, ratio of GI50 for pig LLC-PK1 cells expressing MDR1 to GI50 for pig LLC-PK1 cells; parameters: species or system Sus scrofa
In short: (§3)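 Porcine epithelial L-MDR1 (P-gp expressing) cells and their non-expressing parent line were exposed to compound for 72 h. Viability was read with AlamarBlue dye and GI50 derived. P-gp expression was verified by Western blot with β-actin as loading control. The resistance ratio compares GI50 in MDR1 versus parent cells.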

PC-3 [21] = assay: Induction of beta tubulin stabilization in human PC3 cells at 10 nM after 24 hrs by DAPI-staining based immunofluorescence assay; type: cell-based
In short: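 PC3 cells were treated for 24 hours with the test agent at 1, 10 or 100 nM, or with 10 nM docetaxel or vinblastine as stabilizing and destabilizing references. Cells were immunostained for beta-tubulin (green) with DAPI nuclear counterstain (blue) and the microtubule staining pattern imaged.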

LLC-PK1 [22] = assay: Growth inhibition of pig LLC-PK1 cells expressing MDR1 by Alamar Blue assay; type: functional; details: Sus scrofa; in short: as §3
OVCAR-8 = assay: Resistance factor, ratio of GI50 for P-gp expressing NCI-ADR-RES cells to GI50 for human OVCAR8 cells; type: functional
In short: (§4)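 Cell viability was read with AlamarBlue dye in 96-well format and GI50 values derived, to assess P-gp effects. Cells were P-gp-expressing NCI/ADR-Res ovarian cancer cells and L-MDR1 porcine epithelial cells, each with its non-expressing parent line. P-gp expression was confirmed by Western blot with β-actin as loading control. Resistance is the GI50 in the P-gp line over the GI50 in the parent line.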

[23] = Growth inhibition of P-gp expressing human NCI-ADR-RES cells by Alamar Blue assay; type: functional
In short: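 72-h cytotoxicity in 96-well plates with AlamarBlue viability dye, giving GI50. Line 1 uses docetaxel-resistant PC3 prostate cells (PC3-DR), and line 2 uses NCI/ADR-Res ovarian cells. P-gp expression in both was confirmed by Western blot, with β-actin as the loading control.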

[24] = Growth inhibition of pig LLC-PK1 cells by Alamar Blue assay; type: cell-based, Sus scrofa; in short: as §4
[25] = Growth inhibition of human OVCAR8 cells by Alamar Blue assay; type: functional; details: OVCAR-8; in short: as §4
PC-3 [26] = assay: Growth inhibition of human PC3 cells after 72 hrs by Alamar Blue assay; type: functional; details: PC-3, 72 h
In short: (§5)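 PC3 prostate cancer cells and docetaxel-resistant PC3-DR cells were exposed to drug for 72 hours in 96-well format. Viability was read with AlamarBlue dye and GI50 derived. Resistance is the GI50 in PC3-DR over the GI50 in parental PC3.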

PC-3 [27] = assay: Resistance factor, ratio of GI50 for P-gp expressing docetaxel-resistant human PC3 cells to GI50 for human PC3 cells; type: functional; in short: as §5

## COc1cc(/C(C#N)=C\c2cc3ccccc3s2)cc(OC)c1OC
[1]
  GI50: < 10 nM
SK-OV-3
  GI50: < 10 nM
SF-268
  GI50: < 10 nM
[2]
  GI50: < 10 nM
COLO 205
  GI50: < 10 nM
CCRF-CEM
  GI50: < 10 nM
KM12
  GI50: < 10 nM
HCT-116
  GI50: < 10 nM
NCI-H460
  GI50: < 10 nM
IGROV-1
  GI50: < 10 nM
[3]
  GI50: < 10 nM
HL-60(TB)
  GI50: < 10 nM
[4]
  GI50: < 10 nM
K562
  GI50: < 10 nM
HT-29
  GI50: < 10 nM
M14
  GI50: < 10 nM
SW-620
  GI50: < 10 nM
MDA-MB-435
  GI50: < 10 nM
HOP-62
  GI50: < 10 nM
[5]
  GI50: < 10 nM
CAKI-1
  GI50: 37.8 nM
Malme-3M
  GI50: < 10 nM
MDA-MB-231
  GI50: < 10 nM
SK-MEL-28
  GI50: < 10 nM
[6]
  GI50: < 10 nM
NCI-H322M
  GI50: 18.3 nM
A549
  GI50: < 10 nM
SK-MEL-2
  GI50: < 10 nM
[7]
  GI50: < 10 nM
SK-MEL-5
  GI50: < 10 nM
[8]
  GI50: < 10 nM
MDA-MB-468
  GI50: < 10 nM
NCI-H226
  GI50: 17.9 nM
[9]
  GI50: < 10 nM
[10]
  GI50: < 10 nM
[11]
  GI50: < 10 nM
SN12C
  GI50: < 10 nM
A498
  GI50: < 10 nM
MCF7
  GI50: < 10 nM
DU-145
  GI50: < 10 nM
[12]
  GI50: < 10 nM
[13]
  GI50: > 100 nM
SNB-19
  GI50: 39.1 nM
U-251
  GI50: < 10 nM
PC-3 [14]
  GI50: < 10 nM
T47D
  GI50: > 100 nM
SR
  GI50: < 10 nM
NCI-H23
  GI50: < 10 nM
786-0
  GI50: < 10 nM
[15]
  GI50: < 10 nM
[16]
  GI50: 19.2 nM
ACHN
  GI50: < 10 nM
SNB-75
  GI50: < 10 nM
TK-10
  GI50: > 100 nM
[17]
  GI50: < 10 nM
RPMI-8226
  GI50: < 10 nM
[18]
  GI50: < 10 nM

## CC(=O)O[C@@]12CO[C@@H]1C[C@H](O)[C@@]1(C)C(=O)[C@H](O)C3=C(C)[C@@H](OC(=O)[C@H](O)[C@@H](NC(=O)OC(C)(C)C)c4ccccc4)C[C@@](O)([C@@H](OC(=O)c4ccccc4)[C@H]21)C3(C)C.O.O.O [DOCETAXEL]
PC-3 [19]
  GI50: 54 nM
LLC-PK1 [20]
  RatioGI50: 627
PC-3 [21]
  Activity: Active
LLC-PK1 [22]
  GI50: 107 nM
OVCAR-8
  RatioGI50: 392
[23]
  GI50: 196 nM
[24]
  GI50: 0.17 nM
[25]
  GI50: 0.5 nM
PC-3 [26]
  GI50: 2.5 nM
PC-3 [27]
  RatioGI50: 22
